We go through 17 compounds from ChEMBL document CHEMBL4477180, “Synthesis and Structure-Activity Relationships of N-Dihydrocoptisine-8-ylidene Aromatic Amines and N-Dihydrocoptisine-8-ylidene Aliphatic Amides as Antiulcerative Colitis Agents Targeting XBP1” (J Nat Prod, 2016).

Molecules are shown by their SMILES. pEC50: −log10 of the molar value. The source made the active and inactive calls. The rule behind the calls is not given here.

Series [1] in a line: Cytotoxicity against rat IEC-6 cells assessed as survival at 10 uM by MTT assay. Type of series: cell-based. Particulars: read-out: Survival. In general terms: Tetrazolium dyes change colour on reduction, which living cells bring about.
Series [2] addresses T1, X-box-binding protein 1 (Rattus norvegicus) (UniProt Q9R1S4).
T1 sequence (whole entry): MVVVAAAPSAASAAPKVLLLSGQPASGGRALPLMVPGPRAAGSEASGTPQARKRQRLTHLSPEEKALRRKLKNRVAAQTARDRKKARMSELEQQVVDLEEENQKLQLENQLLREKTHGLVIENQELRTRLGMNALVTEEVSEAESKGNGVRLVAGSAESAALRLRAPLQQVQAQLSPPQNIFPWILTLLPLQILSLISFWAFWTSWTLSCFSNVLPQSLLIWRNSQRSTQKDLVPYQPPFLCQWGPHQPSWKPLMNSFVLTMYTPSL
Put plainly: Activation of XBP1 in rat IEC-6 cells assessed as transcriptional activity at 10 uM measured after 48 hrs by dual luciferase reporter gene assay relative to con 2. Format: cell-based. The essentials: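 XBP1 transcriptional activity read by dual luciferase reporter in growth-phase IEC-6 cells (5 × 10⁴ cells/well). Cells had 4 h plasmid transfection at 37 °C, 5% CO₂, then were coincubated 48 h with compound at 10 μM. Con 1 served as background contrast and con 2 as the pGL3-basic vector control.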
(In general: In a reporter assay the amount or activity of a reporter protein is the signal.)

The target in the next series is T2, X-box-binding protein 1 (Rattus norvegicus, UniProt Q9R1S4).
T2 sequence (Q9R1S4 whole entry): T1 sequence (whole entry)
Briefly: Activation of XBP1 in rat IEC-6 cells assessed as transcriptional activity measured after 48 hrs by dual luciferase reporter gene assay. Type of series: cell-based. The following applies: for pEC50: read-out: EC50. In a few lines: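 Dose–effect version of the IEC-6 XBP1 dual luciferase reporter assay. Cells (5 × 10⁴/well) had 4 h plasmid transfection at 37 °C, 5% CO₂, then 48 h coincubation with compound; EC₅₀ was taken from the dose–effect relationship.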

The subject of series [3] is Mus musculus. Briefly: Antiulcerative activity in DSS-induced C57BL/6J mouse model of acute ulcerative colitis assessed as body weight loss at 200 mg/kg, po measured over 7 days (reference value: 18%). Type of series: functional.
Series [4] has as its system Mus musculus. Put plainly: Antiulcerative activity in DSS-induced C57BL/6J mouse model of acute ulcerative colitis assessed as colon contracture at 200 mg/kg, po measured over 7 days (reference value: 37 %). Type of series: functional. In a few lines:
(§1)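 Acute DSS colitis in C57bl/6j mice (n = 8/group), oral dosing (200 mg/kg test, SASP 300 mg/kg), 7-day trial with normal and DSS model groups. Colon length was measured at the end of the trial, and contracture was given as percentage shortening versus normal controls.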

Series [5] has as its system Mus musculus. Briefly: Antiulcerative activity in DSS-induced C57BL/6J mouse model of acute ulcerative colitis assessed as inhibition of disease activity index at 200 mg/kg, po measured over 7 days relative to control. Type of series: functional. Particulars: 168 h. The essentials:
(§2)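 Disease activity index (DAI) was scored in DSS-induced acute UC C57bl/6j mice (n = 8/group) given oral compound at 200 mg/kg or SASP at 300 mg/kg over 7 days. Inhibition ratio (IR %) is reported relative to the DSS model group.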

The test system of series [6] is Mus musculus. Briefly: Antiulcerative activity in DSS-induced C57BL/6J mouse model of acute ulcerative colitis assessed as colon macroscopic damage index at 200 mg/kg, po measured over 7 days (reference value: 4.63 +/- 0.52). Format: functional.
The subject of series [7] is Mus musculus. Briefly: Antiulcerative activity in DSS-induced C57BL/6J mouse model of acute ulcerative colitis assessed as improvement in colon lesion at 200 mg/kg, po measured over 7 days by microscopic analysis. Format: functional, organism-based. In a few lines:
(§3)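 At the end of the 7-day DSS acute UC trial in C57bl/6j mice (oral 200 mg/kg; SASP 300 mg/kg; normal and model groups), colon tissue was examined microscopically after HE staining at ×200 for histopathological change.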

In series [8] the test system is Mus musculus. Briefly: Antiulcerative activity in DSS-induced C57BL/6J mouse model of acute ulcerative colitis assessed as regular arrangement of IEC cells at 200 mg/kg, po measured over 7 days by microscopic analysis. Type of series: functional, organism-based. In a few lines: as §3
The test system of series [9] is Mus musculus. Put plainly: Antiulcerative activity in DSS-induced C57BL/6J mouse model of acute ulcerative colitis assessed as body weight loss at 300 mg/kg, po measured over 7 days (reference value: 18%). Format: functional.
Series [10] concerns Mus musculus. Briefly: Antiulcerative activity in DSS-induced C57BL/6J mouse model of acute ulcerative colitis assessed as colon contracture at 300 mg/kg, po measured over 7 days (reference value: 37 %). Type of series: functional. The essentials:
as §1

The subject of series [11] is Mus musculus. Put plainly: Antiulcerative activity in DSS-induced C57BL/6J mouse model of acute ulcerative colitis assessed as inhibition of disease activity index at 300 mg/kg, po measured over 7 days relative to control. Format: functional. Particulars: 168 h. The essentials:
as §2

Series [12] concerns Mus musculus. Briefly: Antiulcerative activity in DSS-induced C57BL/6J mouse model of acute ulcerative colitis assessed as colon macroscopic damage index at 300 mg/kg, po measured over 7 days (reference value: 4.63 +/- 0.52). Type of series: functional.
The test system of series [13] is Mus musculus. Briefly: Antiulcerative activity in DSS-induced C57BL/6J mouse model of acute ulcerative colitis assessed as partial disappearance of inflammatory edema at 300 mg/kg, po measured over 7 days by microscopic analysis.

In general, pEC50 refers to −log10 of the EC50, conventionally taken in molar units. As for `c1ccc(/N=c2/c3c4c(ccc3cc3n2CCc2cc5c(cc2-3)OCO5)OCO4)cc1`, in [1], the viability at 10 µM lay within 79 to 103%. Further, in [2], the fold change (FC) was over 1.07. Moreover, at X-box-binding protein 1, the pEC50 was 6.95.
For the compound `[Cl-].c1c2c(cc3c1OCO3)-c1cc3ccc4c(c3c[n+]1CC2)OCO4` [COPTISINE CHLORIDE], the viability at 10 µM in series [1] was in the range of 79 to 103%. Further, the Ratio in [2] was in the range of 0.78 to 107. Besides, at X-box-binding protein 1, the EC50 entry is recorded as “Not Active”.
`Fc1ccc(/N=c2/c3c4c(ccc3cc3n2CCc2cc5c(cc2-3)OCO5)OCO4)cc1`: the viability at 10 µM in series [1] fell in the range of 79 to 103%. Further, the fold change (FC) in series [2] was over 1.07. For the same compound, on X-box-binding protein 1, the pEC50 is 6.46.
On to `CCCCCCCC(=O)/N=c1\c2c3c(ccc2cc2n1CCc1cc4c(cc1-2)OCO4)OCO3`, for which, in series [1], the viability at 10 µM lay within 79 to 103%. The Ratio in series [2] is 0.78 to 107. Moreover, the EC50 result on X-box-binding protein 1 is “Not Active”.
`COc1ccc(/N=c2/c3c4c(ccc3cc3n2CCc2cc5c(cc2-3)OCO5)OCO4)cc1`: the viability at 10 µM in [1] was 79 to 103%. Further, the Ratio in series [2] lay in the range of 0.78 to 107. For the same compound, the pEC50 at X-box-binding protein 1 is 6.74.
On to `CCCCCCC(=O)/N=c1\c2c3c(ccc2cc2n1CCc1cc4c(cc1-2)OCO4)OCO3`, for which the viability at 10 µM in series [1] was in the range of 79 to 103%. Also, in [2], the Ratio fell in the range of 0.78 to 107. The EC50 entry on X-box-binding protein 1 was “Not Active”.
In the case of `CCCC(=O)/N=c1\c2c3c(ccc2cc2n1CCc1cc4c(cc1-2)OCO4)OCO3`, the viability at 10 µM in series [1] lay within 79 to 103%. Besides, the fold change (FC) in [2] is over 1.07. For the same compound, the negative-log EC50 (pEC50) at X-box-binding protein 1 was 6.92.
As a reminder, the inhibition in vivo is the percentage by which the read-out fell short of the control. Take `CCCCC(=O)/N=c1\c2c3c(ccc2cc2n1CCc1cc4c(cc1-2)OCO4)OCO3`: the viability at 10 µM in series [1] lay within 79 to 103%. Further, the fold change (FC) in series [2] was over 1.07. For the same compound, the pEC50 on X-box-binding protein 1 is 7.49. The results for the Activity in the series on Mus musculus [3], in the series with Mus musculus [4] and with Mus musculus [6] were 10%, 15% and 2.63, respectively. Further, the inhibition in vivo at 200 mg/kg in the series on Mus musculus [5] worked out at 33%. In addition, the result in the series with Mus musculus [7] was Active.
With `Brc1ccc(/N=c2/c3c4c(ccc3cc3n2CCc2cc5c(cc2-3)OCO5)OCO4)cc1`, in series [1], the viability at 10 µM fell in the range of 79 to 103%. Besides, the fold change (FC) in [2] is over 1.07. Besides, at X-box-binding protein 1, the pEC50 was 7.31.
The corresponding values for `CC(=O)/N=c1\c2c3c(ccc2cc2n1CCc1cc4c(cc1-2)OCO4)OCO3` are 79 to 103%, over 1.07 and 6.55.
Consider `O=c1c2c3c(ccc2cc2n1CCc1cc4c(cc1-2)OCO4)OCO3`, for which the fold change (FC) in series [2] was over 1.07. For the same compound, the pEC50 at X-box-binding protein 1 is 7.10.
As to `Cc1ccc(/N=c2/c3c4c(ccc3cc3n2CCc2cc5c(cc2-3)OCO5)OCO4)cc1`, in series [1], the viability at 10 µM is 79 to 103%. For the same compound, the fold change (FC) in [2] is over 1.07. Also, the pEC50 on X-box-binding protein 1 is 7.88. Also, the Activity in the series with Mus musculus [3] amounted to 11%; in the series on Mus musculus [4], 9%; in the series with Mus musculus [6], 2.63. Besides, in the series on Mus musculus [5], the inhibition in vivo at 200 mg/kg was found to be 27%. The outcome in the series on Mus musculus [8] was Active.
Turning to `O=C(O)C1=C/C(=N\Nc2ccc(S(=O)(=O)Nc3ccccn3)cc2)C=CC1=O`, the Activity worked out at 9% with Mus musculus [9], 24% with Mus musculus [10] and 3.17 with Mus musculus [12]. The inhibition in vivo at 300 mg/kg in the series on Mus musculus [11] is 18%. In addition, the outcome in the series on Mus musculus [13] was Active.
For the compound `CCCCCC(=O)/N=c1\c2c3c(ccc2cc2n1CCc1cc4c(cc1-2)OCO4)OCO3`, in [1], the viability at 10 µM lay within 79 to 103%. Also, the fold change (FC) in series [2] was over 1.07. For the same compound, on X-box-binding protein 1, the pEC50 was 7.15.
The corresponding values for `Clc1ccc(/N=c2/c3c4c(ccc3cc3n2CCc2cc5c(cc2-3)OCO5)OCO4)cc1` are 79 to 103%, over 1.07 and 6.76.
For `CCC(=O)/N=c1\c2c3c(ccc2cc2n1CCc1cc4c(cc1-2)OCO4)OCO3`, in that order: 79 to 103%, over 1.07 and 6.54.
On to `N=c1c2c3c(ccc2cc2n1CCc1cc4c(cc1-2)OCO4)OCO3`, for which the viability at 10 µM in series [1] lay within 79 to 103%. In addition, the Ratio in [2] lay in the range of 0.78 to 107. For the same compound, on X-box-binding protein 1, the EC50 entry was “Not Active”.
